Data on 23 compounds can be found in ChEMBL document CHEMBL2331366, “Bioactive indole alkaloids and phenyl ether derivatives from a marine-derived Aspergillus sp. Fungus” (J Nat Prod, 2013).

Assay [1] relates to Staphylococcus aureus. The assay is described as follows: Antibacterial activity against Staphylococcus aureus ATCC 27154 assessed as growth inhibition. In kind it is functional. The method in brief: (§1)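 In vitro antibacterial test against each listed strain. Activity is reported as MIC (μM), with ciprofloxacin as the positive control.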
Assay [2] concerns Vibrio parahaemolyticus. The assay is described as follows: Antibacterial activity against Vibrio parahaemolyticus ATCC 17802 assessed as growth inhibition. It is filed as functional. The method in brief: as §1
The test system of assay [3] is Staphylococcus epidermidis. The assay is described as follows: Antibacterial activity against Staphylococcus epidermidis ATCC 12228 assessed as growth inhibition. In kind it is functional. In short, it runs like this:
as §1

The subject of assay [4] is Vibrio anguillarum. The assay is described as follows: Antibacterial activity against Vibrio anguillarum ATCC 19019 assessed as growth inhibition. It is filed as functional. In short, it runs like this: as §1
In assay [5] the test system is HL-60. The assay is described as follows: Cytotoxicity against human HL60 cells assessed as inhibition of cell viability by MTT assay. It is filed as functional, cell-based.
Assay [6] deals with K562. The assay is described as follows: Cytotoxicity against human K562 cells assessed as inhibition of cell viability by MTT assay. In kind it is functional, cell-based.
Assay [7] concerns Pseudomonas putida. The assay is described as follows: Antibacterial activity against Pseudomonas putida ATCC 17848 assessed as growth inhibition. It is filed as functional. In short, it runs like this: as §1
The test system of assay [8] is Staphylococcus epidermidis. The assay is described as follows: Ratio of ciprofloxacin MIC to compound MIC for Staphylococcus epidermidis ATCC 12228. In kind it is functional.
For assay [9], the system named is Micrococcus. The assay is described as follows: Antibacterial activity against Micrococcus tetragenus ATCC 13623 assessed as growth inhibition. It is filed as functional, organism-based. The method in brief:
as §1

Assay [10] deals with Bacillus cereus. The assay is described as follows: Antibacterial activity against Bacillus cereus ACCC 11077 assessed as growth inhibition. In kind it is functional, organism-based. The method in brief: as §1
Assay [11] relates to Escherichia coli. The assay is described as follows: Antibacterial activity against Escherichia coli ATCC 25922 assessed as growth inhibition. In kind it is functional, organism-based. In short, it runs like this: as §1

In brackets after ≈: the same amount, converted by molar mass. Activity calls are given as the source filed them. The rule behind the calls is not given here. Some results are limits rather than exact numbers.

With `COc1cc(C)cc(Oc2cc(C)cc(OC)c2O)c1O`, the MIC (in general, the lowest concentration that inhibits growth of the organism) is 100 µM (≈ 29 µg/mL) in assay [1]; > 100 µM in assay [2]; > 100 µM in assay [3]; 100 µM (≈ 29 µg/mL) in assay [4]; > 100 µM in [7]. Besides, the half-maximal inhibitory concentration (IC50) in [5] and in [6] was > 10 µM throughout.
For `COC(=O)c1c(C)cc(Oc2cc(C)cc(O)c2)cc1O`, the minimum inhibitory concentration (MIC) in assay [1] stood at 10.9 µM (≈ 3.14 µg/mL); in assay [2], 21.7 µM (≈ 6.26 µg/mL); in assay [3], 2.71 µM (≈ 0.781 µg/mL); in [4], 21.7 µM (≈ 6.26 µg/mL); in assay [7], 21.7 µM (≈ 6.26 µg/mL). The results for the IC50 in assay [5] and in assay [6] were > 10 µM and 5.94 µM, respectively.
Consider `COC(=O)c1c(C)c(Br)c(Oc2c(Br)c(C)c(Br)c(O)c2Br)c(Br)c1O`, for which the MIC in assay [1] was 100 µM (≈ 68.3 µg/mL); in assay [2], > 100 µM; in [3] it was 100 µM (≈ 68.3 µg/mL); in assay [4], 9.23 µM (≈ 6.3 µg/mL); in [7], > 100 µM.
Turning to `CC(=O)Oc1cc(C)cc(Oc2cc(C)cc(O)c2)c1`, the minimum inhibitory concentration (MIC) in assay [1] was > 100 µM; in assay [2], 100 µM (≈ 27.2 µg/mL); in assay [3], 100 µM (≈ 27.2 µg/mL); in assay [4], 46 µM (≈ 12.5 µg/mL); in assay [7], 100 µM (≈ 27.2 µg/mL).
As to `CC(=O)Oc1cc(C)cc(Oc2cc(C)cc(OC(C)=O)c2)c1`, the minimum inhibitory concentration (MIC) in [1], in [2], in [3], in [4] and in assay [7] was > 100 µM each time.
With `CCCCCOc1cc(C)cc(Oc2cc(C)cc(O)c2)c1`, the minimal inhibitory concentration (MIC) stood at 20.8 µM (≈ 6.25 µg/mL) in assay [1]; 10.4 µM (≈ 3.12 µg/mL) in [2]; 20.8 µM (≈ 6.25 µg/mL) in [3]; 10.4 µM (≈ 3.12 µg/mL) in assay [4]; 10.4 µM (≈ 3.12 µg/mL) in assay [7].
For `CCCCCOc1cc(C)cc(Oc2cc(C)cc(OCCCCC)c2)c1`, the minimal inhibitory concentration (MIC) was > 100 µM in assay [1]; 100 µM (≈ 37.1 µg/mL) in [2]; > 100 µM in assay [3]; > 100 µM in assay [4]; > 100 µM in [7].
Consider `CCCOc1cc(C)cc(Oc2cc(C)cc(O)c2)c1`, for which the MIC in [1] came to 46 µM (≈ 12.5 µg/mL); in assay [2] it was 2.87 µM (≈ 0.782 µg/mL); in assay [3] it was 46 µM (≈ 12.5 µg/mL); in assay [4] it was 23 µM (≈ 6.26 µg/mL); in assay [7], 100 µM (≈ 27.2 µg/mL).
On to `Cc1cc(O)cc(Oc2cc(C)cc(OC(=O)c3ccccc3)c2)c1`, for which the minimal inhibitory concentration (MIC) is > 100 µM in [1]; 18.7 µM (≈ 6.25 µg/mL) in assay [2]; 18.7 µM (≈ 6.25 µg/mL) in assay [3]; > 100 µM in [4]; > 100 µM in assay [7].
Take `Cc1c(Br)c(O)c(Br)c(Oc2c(Br)c(C)c(Br)c(O)c2Br)c1Br`: the minimal inhibitory concentration (MIC) was 1.11 µM (≈ 0.781 µg/mL) in assay [1]; 1.11 µM (≈ 0.781 µg/mL) in assay [2]; 0.556 µM (≈ 0.391 µg/mL) in [3]; 1.11 µM (≈ 0.781 µg/mL) in assay [4]; 1.11 µM (≈ 0.781 µg/mL) in assay [7]. The Ratio in assay [8] was found to be 5.
In the case of `C=CC(C)(C)[C@]1(C[C@@H]2NC(=O)[C@@]3(OC)CCCN3C2=O)C(=O)Nc2c1ccc1c2C=CC(C)(C)O1`, the “growth inhibition (GI)” value in [1], in assay [9], in [2], in assay [3], in assay [4] and in assay [7] was “inactive” in each case. Moreover, the “growth inhibition (GI)” value in assay [10] and in assay [11] was “inactive” throughout. Moreover, the half-maximal inhibitory concentration (IC50) in assay [5] and in assay [6] was > 10 µM throughout.
Turning to `C=CC(C)(C)[C@]1(C[C@@H]2NC(=O)[C@@]3(O)CCCN3C2=O)C(=O)Nc2c1ccc1c2C=CC(C)(C)O1`, the “growth inhibition (GI)” value in [1], in assay [9], in assay [2], in [3], in assay [4] and in assay [7] was “inactive” throughout. The “growth inhibition (GI)” value in assay [10] and in assay [11] was “inactive” each time. The concentration for half-maximal inhibition (IC50) in assay [5] and in assay [6] was > 10 µM throughout.
Turning to `O=C(O)c1cn(C2CC2)c2cc(N3CCNCC3)c(F)cc2c1=O` [CIPROFLOXACIN], the minimum inhibitory concentration (MIC) in assay [1] was determined as 0.78 µM (≈ 0.258 µg/mL); in assay [2], 0.195 µM (≈ 0.0646 µg/mL); in assay [4], 0.0975 µM (≈ 0.0323 µg/mL); in [7] it was 0.195 µM (≈ 0.0646 µg/mL).
Regarding `Cc1cc(O)cc(Oc2cc(C)cc(O)c2O)c1` [CORDYOL C], the MIC in assay [1], in assay [2], in [3], in assay [4] and in assay [7] was 100 µM (≈ 24.6 µg/mL) in each case. The half-inhibitory concentration (IC50) in [5] and in [6] was > 10 µM in each case.
Consider `COc1cc(C)cc(Oc2cc(C)cc(OC)c2OC)c1O` [CORDYOL D], for which the MIC in assay [1], in [2], in assay [3], in assay [4] and in assay [7] was > 100 µM throughout. Also, the IC50 in assay [5] and in assay [6] was > 10 µM each time.
`COc1cc(C)cc(Oc2cc(C)cc(O)c2)c1` [CORDYOL E]: the MIC in [1] amounted to 51.2 µM (≈ 12.5 µg/mL); in [2], 51.2 µM (≈ 12.5 µg/mL); in assay [3], 25.6 µM (≈ 6.25 µg/mL); in assay [4], 25.6 µM (≈ 6.25 µg/mL); in [7], 51.2 µM (≈ 12.5 µg/mL). Besides, the IC50 in assay [5] and in assay [6] was > 10 µM in each case.
Consider `C=CC(C)(C)[C@]1(C[C@@H]2NC(=O)C3=CCCN3C2=O)C(=O)Nc2c1ccc1c2C=CC(C)(C)O1` [DEHYDRONOTOAMIDE C], for which the “growth inhibition (GI)” value in assay [1], in [9], in assay [2], in [3], in [4] and in assay [7] was “inactive” in each case. For the same compound, the “growth inhibition (GI)” value in [10] and in assay [11] was “inactive” throughout. The IC50 in assay [5] and in assay [6] was > 10 µM in each case.
As to `Cc1cc(O)cc(Oc2cc(C)cc(O)c2)c1` [DIORCINOL], the minimal inhibitory concentration (MIC) in [1] came to 54.3 µM (≈ 12.5 µg/mL); in assay [2], 100 µM (≈ 23 µg/mL); in [3], 27.2 µM (≈ 6.26 µg/mL); in assay [4] it was 100 µM (≈ 23 µg/mL); in [7], 100 µM (≈ 23 µg/mL). In addition, the IC50 in assay [5] and in assay [6] was > 10 µM throughout.
Consider `CC1(C)C=Cc2c(ccc3c2NC(=O)[C@@]32C[C@@]34NC(=O)[C@]5(CCCN5C3=O)C[C@H]4C2(C)C)O1` [NOTOAMIDE B], for which the “growth inhibition (GI)” value in [1], in assay [9], in assay [2], in assay [3], in assay [4] and in assay [7] was “inactive” each time. The “growth inhibition (GI)” value in [10] and in assay [11] was “inactive” throughout. Besides, the IC50 in [5] and in [6] was > 10 µM throughout.
Regarding `C=CC(C)(C)[C@]1(C[C@@H]2NC(=O)[C@@H]3CCCN3C2=O)C(=O)Nc2c1ccc1c2C=CC(C)(C)O1` [NOTOAMIDE C], the “growth inhibition (GI)” value in assay [1], in assay [9], in assay [2], in assay [3], in assay [4] and in assay [7] was “inactive” each time. Also, the “growth inhibition (GI)” value in [10] and in [11] was “inactive” each time. Further, the IC50 in [5] and in assay [6] was > 10 µM in each case.
`C=CC(C)(C)[C@]1(C[C@@H]2NC(=O)[C@]3(O)CCCN3C2=O)C(=O)Nc2c1ccc1c2C=CC(C)(C)O1` [NOTOAMIDE M]: the “growth inhibition (GI)” value in assay [1], in [9], in [2], in assay [3], in [4] and in [7] was “inactive” each time. The “growth inhibition (GI)” value in [10] and in assay [11] was “inactive” each time. The IC50 in assay [5] and in [6] was > 10 µM throughout.
On to `C=CC(C)(C)[C@]1(C[C@@H]2NC(=O)[C@]3(OC)CCCN3C2=O)C(=O)Nc2c1ccc1c2C=CC(C)(C)O1` [NOTOAMIDE Q], for which the “growth inhibition (GI)” value in assay [1], in [9], in [2], in [3], in assay [4] and in assay [7] was “inactive” in each case. Moreover, the “growth inhibition (GI)” value in assay [10] and in [11] was “inactive” in each case. In addition, the concentration for half-maximal inhibition (IC50) in assay [5] and in [6] was > 10 µM in each case.
On to `CC1(C)C=Cc2c(ccc3c4c([nH]c23)C(C)(C)[C@@H]2C[C@]35CCCN3C(=O)[C@@]2(C4)NC5=O)O1` [STEPHACIDIN A], for which the MIC is > 100 µM in assay [1]; > 100 µM in assay [2]; 14.5 µM (≈ 6.26 µg/mL) in [3]; > 100 µM in [4]; > 100 µM in [7]. The 50% inhibitory concentration (IC50) in assay [5] and in assay [6] was > 10 µM throughout.
